This is an account of results in ChEMBL document CHEMBL1123915, “Macrolides with gastrointestinal motor stimulating activity” (1987).

Values after ≈ are worked out from the molar mass of the structure shown. Where only a bound is given, the exact number is not on record here.

The subject of test [1] is Bacillus subtilis. Put plainly: Antibacterial activity against Bacillus subtilis ATCC 6633. The format is functional. The method, boiled down: (§1)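 MIC determined by agar dilution. Strains as listed on each line.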
The subject of test [2] is Bacillus cereus. Put plainly: Antibacterial activity against Bacillus cereus IFO 3001. The format is functional. The method in brief: as §1
Test [3] relates to Canis familiaris. Nature of the test: Evaluated for gastrointestinal motor stimulating (GMS) activity in dog estimated in vivo by 2 x 2 points parallel line assay. Activity of EM-A was assumed to be 1. Format: functional, Canis lupus familiaris. The method, boiled down: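 Fasted conscious dogs carried chronically implanted serosal force transducers recording circular muscle contraction in the gastric body, antrum and small intestine. Dosing was an intravenous bolus 10–15 min after interdigestive gastric contractions ended. Antral contractile waves were integrated for 10 min from injection. Relative potency came from a 2 × 2 parallel line assay with five animals per dose, using EM as the reference in each assay.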

The subject of test [4] is Escherichia coli. Put plainly: Antibacterial activity against Escherichia coli NIHJ. The format is functional. The method, boiled down:
as §1

Test [5] concerns Klebsiella pneumoniae. Put plainly: Antibacterial activity against Klebsiella pneumoniae ATCC 10031. The format is functional. The method in brief:
as §1

Test [6] concerns Staphylococcus aureus. Put plainly: Antibacterial activity against Staphylococcus aureus ATCC 6538P. Format: functional. The method in brief: as §1

Take `CCC1OC(=O)C(C)C(O[C@H]2C[C@@](C)(OC)[C@@H](O)[C@@H](C)O2)C(C)[C@@H](O[C@@H]2O[C@H](C)C[C@@H]([N+](C)(C)CC)[C@H]2O)[C@]2(C)CC(C)=C(O2)[C@H](C)[C@@H](O)[C@]1(C)O.[I-]` (stereo not given in full): the MIC in test [1], in test [2], in test [4], in test [5] and in test [6] was > 100 µg/mL in each case. Also, the GMS activity in test [3] is reported as 111.
As to `C=CC[N+](C)(C)[C@@H]1C[C@@H](C)O[C@@H](O[C@@H]2C(C)C(O[C@H]3C[C@@](C)(OC)[C@@H](O)[C@@H](C)O3)C(C)C(=O)OC(CC)[C@@](C)(O)[C@H](O)[C@@H](C)C3=C(C)C[C@]2(C)O3)[C@@H]1O.[Br-]` (stereo not given in full), the minimum inhibitory concentration (MIC) in test [1] was > 100 µg/mL; in test [2], > 100 µg/mL; in test [4], > 100 µg/mL; in test [5], > 100 µg/mL; in test [6], 100 µg/mL. Further, the GMS activity in test [3] is recorded as 256.
With `C#CC[N+](C)(C)[C@@H]1C[C@@H](C)O[C@@H](O[C@@H]2C(C)C(O[C@H]3C[C@@](C)(OC)[C@@H](O)[C@@H](C)O3)C(C)C(=O)OC(CC)[C@@](C)(O)[C@H](O)[C@@H](C)C3=C(C)C[C@]2(C)O3)[C@@H]1O.[Br-]` (stereo not given in full), the MIC in test [1] is 100 µg/mL; in test [2], 100 µg/mL; in test [4], > 100 µg/mL; in test [5], > 100 µg/mL; in test [6], 100 µg/mL. For the same molecule, the GMS activity in test [3] is 2890.
For `CCC1OC(=O)C(C)C(O[C@H]2C[C@@](C)(OC)[C@@H](O)[C@@H](C)O2)C(C)[C@@H](O[C@@H]2O[C@H](C)C[C@@H]([N+](C)(C)C)[C@H]2O)[C@]2(C)CC(C)=C(O2)[C@H](C)[C@@H](O)[C@]1(C)O.[I-]` (stereo not given in full), the MIC in test [1], in test [2], in test [4], in test [5] and in test [6] was > 100 µg/mL each time. The GMS activity in test [3] was 21.
Take `CC[C@H]1OC(=O)[C@H](C)[C@@H](O[C@H]2C[C@@](C)(OC)[C@@H](O)[C@H](C)O2)[C@H](C)[C@@H](O[C@@H]2O[C@H](C)C[C@H](N(C)C)[C@H]2O)[C@@]2(C)CC(C)=C(O2)[C@H](C)[C@@H](O)[C@]1(C)O`: the minimal inhibitory concentration (MIC) in test [1] was 25 µg/mL (≈ 34.9 µM); in test [2], 25 µg/mL (≈ 34.9 µM); in test [4], > 100 µg/mL; in test [5], > 100 µg/mL; in test [6], 50 µg/mL (≈ 69.8 µM). Also, in test [3], the GMS activity is 10.
For the molecule `C#CC[N+](C)(C)C1CC(C)OC(O[C@@H]2C(C)C(OC3CC(C)(OC)C(O)C(C)O3)C(C)C(=O)OC(CC)[C@@](C)(O)[C@H](O)[C@@H](C)C3O[C@@]2(C)C[C@H]3C)C1O.[Br-]` (stereo not given in full), the minimum inhibitory concentration (MIC) in test [1], in test [2], in test [4], in test [5] and in test [6] was > 100 µg/mL in each case. Besides, the GMS activity in test [3] is on record as 202.
Regarding `CCC1OC(=O)C(C)C(O[C@H]2C[C@@](C)(OC)[C@@H](O)[C@@H](C)O2)C(C)[C@@H](O[C@@H]2O[C@H](C)C[C@@H](N(C)CC)[C@H]2O)[C@]2(C)CC(C)=C(O2)[C@H](C)[C@@H](O)[C@]1(C)O` (stereo not given in full), the MIC in test [1], in test [2], in test [4], in test [5] and in test [6] was > 100 µg/mL in each case. In addition, the GMS activity in test [3] is recorded as 18.
Turning to `C=CC[N+](C)(C)C1CC(C)OC(O[C@@H]2C(C)C(OC3CC(C)(OC)C(O)C(C)O3)C(C)C(=O)OC(CC)[C@@](C)(O)[C@H](O)[C@@H](C)C3O[C@@]2(C)C[C@H]3C)C1O.[Br-]` (stereo not given in full), the minimal inhibitory concentration (MIC) is 100 µg/mL in test [1]; 100 µg/mL in test [2]; > 100 µg/mL in test [4]; > 100 µg/mL in test [5]; 100 µg/mL in test [6]. The GMS activity in test [3] is reported as 115.
With `CCC1OC(=O)C(C)C(OC2CC(C)(OC)C(O)C(C)O2)C(C)[C@@H](OC2OC(C)CC([N+](C)(C)C)C2O)[C@]2(C)C[C@@H](C)C(O2)[C@H](C)[C@@H](O)[C@]1(C)O.[I-]` (stereo not given in full), the MIC in test [1], in test [2], in test [4], in test [5] and in test [6] was > 100 µg/mL each time. Moreover, the GMS activity in test [3] is 65.
As to `CC[C@H]1OC(=O)[C@H](C)[C@@H](O[C@H]2C[C@@](C)(OC)[C@@H](O)[C@H](C)O2)[C@H](C)[C@@H](O[C@@H]2O[C@H](C)C[C@H](N(C)C)[C@H]2O)[C@](C)(O)C[C@@H](C)C(=O)[C@H](C)[C@@H](O)[C@]1(C)O` [ERYTHROMYCIN], the MIC was 0.1 µg/mL (≈ 0.136 µM) in test [1]; 0.1 µg/mL (≈ 0.136 µM) in test [2]; 12.5 µg/mL (≈ 17 µM) in test [4]; 6.25 µg/mL (≈ 8.52 µM) in test [5]; 0.2 µg/mL (≈ 0.273 µM) in test [6]. In addition, the GMS activity in test [3] is recorded as 1.

For orientation: MIC means the lowest concentration found to suppress growth. High values mean weaker potency, low ones greater potency.
